# Measurements published in ChEMBL document CHEMBL1121364, “Nucleoside conjugates as potential antitumor agents. 3. Synthesis and antitumor activity of 1-(beta-D-arabinofuranosyl)cytosine conjugates of corticosteroids” (1980).
# Columns and labels:
# L1210 [1] = assay: Antitumor activity in the mice with intraperitoneal implanted L1210 lymphoid leukemia at the dose 25 mg/kg/day x 5 was determined as percentage increase in the life span as compared with control tumor bearers; type: functional; settings: Mus musculus, L1210, ip
# Method in brief: (§1)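 Female C3D2F1/J mice (C3H/HeJ × DBA/2J), groups of six to eight, average weight 25 g. Each mouse got 1 × 10^6 L1210 ascites cells ip, taken from DBA/2Ha donor mice bearing 3-5 day tumors. Compound was dissolved in 0.154 N NaOH and neutralized with 0.154 N HCl (final 0.9% NaCl). Dosed ip daily ×5, starting 24 h after implant. Recorded body weight change on day 8, survival range, median survival and 30-day survivors. ILS = (T/C − 1) × 100.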
# L1210 [2] = assay: Antitumor activity in the mice with intraperitoneal implanted L1210 lymphoid leukemia at the dose 75 mg/kg/day x 5 was determined as Survival time in days; Range is 14- >45 days; type: functional, Mus musculus
# Method in brief: (§2)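 C3D2F1/J female mice (C3H/HeJ female × DBA/2J male), groups of six to eight, average weight 25 g. Inoculated ip with 1 × 10^6 L1210 ascites cells taken from DBA/2Ha donor mice bearing 3-5 day old tumors. Compounds were dissolved in 0.154 N NaOH, neutralized with 0.154 N HCl (final 0.9% NaCl), and given ip daily for 5 days from 24 h post-implant. Median survival T/C; ILS = (T/C − 1) × 100; 30-day survivors counted.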
# L1210 [3] = assay: Antitumor activity in mice with intraperitoneal implanted L1210 lymphoid leukemia at the dose 75 mg/kg/day x 5 was determined as weight change (g/mouse) on 8th day; type: functional
# Method in brief: (§3)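 C3D2F1/J female mice (C3H/HeJ × DBA/2J), groups of six to eight, average 25 g, inoculated ip with 1 × 10^6 L1210 ascites cells taken from DBA/2Ha donor mice carrying 3-5 day tumors. Compound dissolved in 0.154 N NaOH, then neutralized with 0.154 N HCl to give 0.9% NaCl. Given ip daily for 5 consecutive days starting 24 h after implantation. Body weight change per mouse recorded on day 8.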
# L1210 [4] = assay: Antitumor activity in the mice with intraperitoneal implanted L1210 lymphoid leukemia at the dose 75 mg/kg/day x 5 was determined as percentage increase in the life span as compared with control tumor bearers; type: functional; settings: Mus musculus, L1210, ip; method in brief: as §2
# L1210 [5] = assay: In Vitro evaluation for the antiproliferative activity by observing the growth inhibition of L1210 lymphoid leukemia cells in culture at 72 hour; type: functional, Mus musculus
# Method in brief: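 Growth of L1210 lymphoid leukemia cells in culture measured by Trypan blue exclusion of viable cells after 72 h of drug exposure. ED50 is the concentration giving 50% growth inhibition. In some runs the compound was first preincubated in medium at 37 °C for 24 or 48 h before the assay.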
# L1210 [6] = assay: Antitumor activity in the mice with intraperitoneal implanted L1210 lymphoid leukemia at the dose 50 mg/kg/day x 5 was determined as Survival time in days; Range is 17-24 days; type: functional, Mus musculus; method in brief: as §1
# L1210 [7] = assay: Antitumor activity in the mice with intraperitoneal implanted L1210 lymphoid leukemia at the dose of 50 mg/kg/day x 5 was determined as mean survival of treated group compared to untreated; 19/8; type: functional, Mus musculus; method in brief: as §2
# L1210 [8] = assay: Antitumor activity in the mice with intraperitoneal implanted L1210 lymphoid leukemia at the dose 25 mg/kg/day x 5 was determined as Survival time in days; Range is 8-21 days; type: functional, Mus musculus; method in brief: as §1
# L1210 [9] = assay: Antitumor activity in mice with intraperitoneal implanted L1210 lymphoid leukemia at the dose 25 mg/kg/day x 5 was determined as weight change (g/mouse) on 8th day; type: functional; method in brief: as §3
# L1210 [10] = assay: Antitumor activity in mice with intraperitoneal implanted L1210 lymphoid leukemia at the dose 50 mg/kg/day x 5 was determined as weight change (g/mouse) on 8th day; type: functional; method in brief: as §3
# L1210 [11] = assay: Antitumor activity in the mice with intraperitoneal implanted L1210 lymphoid leukemia at the dose 25 mg/kg/day x 5 was determined and number of animals survived on 30 th day were reported; 0/8; type: functional, Mus musculus; method in brief: as §1
# L1210 [12] = assay: Antitumor activity in the mice with intraperitoneal implanted L1210 lymphoid leukemia at the dose 75 mg/kg/day x 5 was determined and number of animals survived on 30 th day were reported; 1/8; type: functional, Mus musculus; method in brief: as §2
# L1210 [13] = assay: Antitumor activity in the mice with intraperitoneal implanted L1210 lymphoid leukemia at the dose 50 mg/kg/day x 5 was determined and number of animals survived on 30 th day were reported; 0/8; type: functional, Mus musculus; method in brief: as §1
# L1210 [14] = assay: Antitumor activity in the mice with intraperitoneal implanted L1210 lymphoid leukemia at the dose 50 mg/kg/day x 5 was determined as percentage increase in the life span as compared with control tumor bearers; type: functional; settings: Mus musculus, L1210, ip; method in brief: as §2
# L1210 [15] = assay: Antitumor activity in the mice with intraperitoneal implanted L1210 lymphoid leukemia at the dose of 25 mg/kg/day x 5 was determined as mean survival of treated group compared to untreated; 16/8.5; type: functional, Mus musculus; method in brief: as §2
# L1210 [16] = assay: Antitumor activity in the mice with intraperitoneal implanted L1210 lymphoid leukemia at the dose of 75 mg/kg/day x 5 was determined as mean survival of treated group compared to untreated; 18.5/9.5; type: functional, Mus musculus
# L1210 [17] = assay: Antitumor activity in the mice with intraperitoneal implanted L1210 lymphoid leukemia at the dose 50 mg/kg/day x 5 was determined and number of animals survived on 30 th day were reported; 2/8; type: functional, Mus musculus; method in brief: as §1
# L1210 [18] = assay: Antitumor activity in the mice with intraperitoneal implanted L1210 lymphoid leukemia at the dose 75 mg/kg/day x 5 was determined as Survival time in days; Range is 12-21 days; type: functional, Mus musculus; method in brief: as §2
# L1210 [19] = assay: Antitumor activity in the mice with intraperitoneal implanted L1210 lymphoid leukemia at the dose of 25 mg/kg/day x 5 was determined as mean survival of treated group compared to untreated; 16.5/8.5; type: functional, Mus musculus; method in brief: as §2
# L1210 [20] = assay: Antitumor activity in the mice with intraperitoneal implanted L1210 lymphoid leukemia at the dose 75 mg/kg/day x 5 was determined and number of animals survived on 30 th day were reported; 0/8; type: functional, Mus musculus; method in brief: as §2
# L1210 [21] = assay: Antitumor activity in the mice with intraperitoneal implanted L1210 lymphoid leukemia at the dose 25 mg/kg/day x 5 was determined as Survival time in days; Range is 14-18 days; type: functional, Mus musculus; method in brief: as §1
# L1210 [22] = assay: Antitumor activity in the mice with intraperitoneal implanted L1210 lymphoid leukemia at the dose of 75 mg/kg/day x 5 was determined as mean survival of treated group compared to untreated; 17/8.5; type: functional, Mus musculus
# L1210 [23] = assay: Antitumor activity in the mice with intraperitoneal implanted L1210 lymphoid leukemia at the dose of 50 mg/kg/day x 5 was determined as mean survival of treated group compared to untreated; 24/8; type: functional, Mus musculus
# L1210 [24] = assay: Antitumor activity in the mice with intraperitoneal implanted L1210 lymphoid leukemia at the dose 50 mg/kg/day x 5 was determined as Survival time in days; Range is 15-42 days; type: functional, Mus musculus; method in brief: as §1
Compound,ILS at 25 mg/kg/day (L1210 [1]),Weight change (L1210 [3]),ILS at 75 mg/kg/day (L1210 [4]),ED 50 (L1210 [5]),Weight change (L1210 [9]),Weight change (L1210 [10]),Survivors (L1210 [11]),ILS at 50 mg/kg/day (L1210 [14]),other results
C[C@]12CC[C@H]3[C@@H](CCC4=CC(=O)CC[C@@]43C)[C@@H]1CC[C@@H]2C(=O)COP(=O)(O)OC[C@H]1O[C@@H](n2ccc(N)nc2=O)[C@@H](O)[C@@H]1O,88%,-0.09 g mouse-1,95%,50 nM,-0.54 g mouse-1,-0.94 g mouse-1,0,138%,Survival time (L1210 [2]): 14 days; Survival time (L1210 [6]): 17 days; T/C (L1210 [7]): 19; Survival time (L1210 [8]): 8 days; Survivors (L1210 [12]): 1; Survivors (L1210 [13]): 0; T/C (L1210 [15]): 16; T/C (L1210 [16]): 18.5
C[C@]12C[C@H](O)[C@H]3[C@@H](CCC4=CC(=O)CC[C@@]43C)[C@@H]1CC[C@@H]2C(=O)COP(=O)(O)OC[C@H]1O[C@@H](n2ccc(N)nc2=O)[C@@H](O)[C@@H]1O,94%,-0.59 g mouse-1,100%,90 nM,0.06 g mouse-1,-1.24 g mouse-1,0,200%,Survivors (L1210 [17]): 2; Survival time (L1210 [18]): 12 days; T/C (L1210 [19]): 16.5; Survivors (L1210 [20]): 0; Survival time (L1210 [21]): 14 days; T/C (L1210 [22]): 17; T/C (L1210 [23]): 24; Survival time (L1210 [24]): 15 days
